In ChEMBL document CHEMBL4513216, “Probing the Open Global Health Chemical Diversity Library for Multistage-Active Starting Points for Next-Generation Antimalarials” (ACS Infect Dis, 2020):

Assay: Toxicity liver stage against HepG2, at 10uM
Assay type: cell-based
Set-up: test concentration 10 uM, cell line HepG2-A16-CD81EGFP
Details: human, HepG2-A16-CD81EGFP cells; read-out: INHIBITION
Method in brief: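 Uninfected HepG2-A16-CD81EGFP cells, 3 × 10^3 per well, 1536-well, plated on prespotted compound at 10 μM final, parasite-free screening media added to match infected plates; puromycin 10 μM positive, DMSO 0.5% negative; run in parallel with 48 h PbLuc assay at 37 °C, 5% CO2; viability by CellTiter-Glo luminescence, normalized to controls.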

Compound | cytotoxicity at 10 µM [%]
CC(C)(C)OC(=O)Cn1cccc(S(=O)(=O)N2CCCC2)c1=O | 5.54
O=C(Cc1cccs1)N1CCOCC1CO (stereo unspecified) | -4.63
COC1(CNC(=O)c2ccc3nsnc3c2)CCSC1 (stereo unspecified) | -1.36
Cc1ccc(CN2C[C@H](N(C)Cc3cncnc3)[C@H]3OCCC[C@H]32)o1 | -149
Cn1cnc(C(=O)N2CC3(CCN(S(=O)(=O)c4ccccc4)C3)C2)c1 | 3.8
CN(C)C(=O)N1CCC2(CC(=O)N(c3ccc4c(c3)OCO4)C2)C1 (stereo unspecified) | 8.04
O=C(Nc1ccccc1)C1=NOC2(CCCNC2)C1 (stereo unspecified) | 1.02
CC(=O)N1CC(=O)N(c2ccsc2)CC12CCN(Cc1ccoc1)C2 (stereo unspecified) | 5.56
O=C(c1cccs1)N1CCCn2c(nc(CN3CCCC3)cc2=O)C1 | -3.32
Cc1ccc(N2CCCc3sc(C(=O)NCCO)nc32)nn1 | 13.3
COC[C@@]12CCO[C@@H]1CCN(C(=O)COc1ccc(C)cc1)C2 | 1.39
Cc1nc(CN2CC3(CCN(c4nccs4)C3)CC2=O)cs1 (stereo unspecified) | -0.646
Cc1ccc2c(ccn2CCC(=O)NC[C@@H]2CCCN3CCCC[C@H]23)c1 | 2.29
CC1=Nc2c(c(=O)[nH]n2C(C)C)C(c2ccc(F)c(F)c2)S1 (stereo unspecified) | -5
COc1ccc(S(=O)(=O)N2CCC(S(C)(=O)=O)CC2)cc1C | 2.4
CC(=O)N[C@@H]1CN(C(=O)c2cccc(C(F)(F)F)c2)C[C@H]1O | 1.9
CNc1ccc(C2CN(c3cc(C)nc(N)n3)CCO2)nc1 (stereo unspecified) | 4.72
CCCC(=O)N1CCCC1(C)c1nc(C)no1 (stereo unspecified) | 0.79
CNC(=O)C1CN(Cc2cc(C)on2)CCN(C2CCOCC2)C1 (stereo unspecified) | 9.81
CNC(=O)c1ccc(C2CN(CC(=O)N(C)C)CCO2)nc1 (stereo unspecified) | 7.15
Cc1ccn(CCNC(=O)C2(C)CC(c3ccccc3)=NO2)n1 (stereo unspecified) | 8.46
COCCN1CCCC1(C)c1nc(C)cc(N)n1 (stereo unspecified) | -3.73
O=C(c1ccco1)N(c1ccc(F)cn1)C1CCOCC1 | -19.8

Compound | cytotoxicity at 10 µM [%]
Clc1ccc(N2CCN(CCCN3CCCCC3)CC2)nc1 | 0.563
Cc1nc(CN(C)C(=O)Nc2cccc(COC(C)C)c2C)no1 | 3.95
CC1CN(C(=O)Nc2cc(C(F)(F)F)c[nH]c2=O)CCO1 (stereo unspecified) | 3.44
CCc1ccc(C(=O)NC[C@H]2CCCN2C(=O)c2ccc(CC)o2)o1 | -5.54
c1ccc(-c2nc(SCc3nnc(C4CC4)o3)n[nH]2)nc1 | -1.78
CN(C)CCn1cc(NC(=O)NC(C)(C)c2nccs2)cn1 | -2.85
N#CC(NC(=O)CC(F)(F)F)c1ccsc1 (stereo unspecified) | 7.61
CCN(CC)C1CCN(C(=O)NCc2cccc(NC(C)=O)c2)C1 (stereo unspecified) | 4.55
O=C(NC1CC1)c1cc(Cl)ccc1-n1cnnn1 | 3.73
NC(=O)C1CCN(c2ccc3cc(Br)ccc3n2)C1 (stereo unspecified) | 7.87
COc1c(CNCc2ccccc2Cn2cncn2)c(C)nn1C | 1.56
CCc1ccc(C(=O)N(CC(F)(F)F)C2CCCOC2)o1 (stereo unspecified) | -7.59
O=C(NCc1nccn1CCc1ccccc1)NCC1(O)CCC1 | -2.97
Cc1nccn1C1CCCN(C(=O)c2cnn(C)c2C2CC2)C1 (stereo unspecified) | -5.92
Cc1ccc(CCNC(=O)N2CCC(Cc3cnn(C)c3)C2)cn1 (stereo unspecified) | 3.71
CC1CN(C)c2ccccc2CN1C(=O)c1cscn1 (stereo unspecified) | -1.03
Cc1ccc(CCC(C)NC2CCN(C(N)=O)CC2)cc1 (stereo unspecified) | -0.613
CC(C)(C)CCNC(=O)c1ccc(Cl)c(NS(C)(=O)=O)c1 | -3.85
COCC(C)(C#N)NC(=O)COc1ccccc1Br (stereo unspecified) | 5.67
COCCN1CCN(CC(=O)N(C)Cc2ccc(C)o2)CC1C (stereo unspecified) | -127
O=C(COCC1CC1)NCC(c1ccccc1)N1CCc2sccc2C1 (stereo unspecified) | 16.6
CN(C)c1cccc(CNC(=O)Nc2ccc3[nH]nnc3c2)n1 | 3.15
Cc1nc(CNC(C(=O)N2CCOCC2)c2ccccc2)cs1 (stereo unspecified) | 7.33

Compound | cytotoxicity at 10 µM [%]
CCc1nc(CC(=O)N2CCC(C(=O)N3CCCC3)CC2)cs1 | -2.71
COC(=O)N1CCCC(C(=O)N2CCCCC2)C1 (stereo unspecified) | -8.58
COc1ccc(C(C#N)NC(=O)CC2=CCCCC2)c(OC)c1 (stereo unspecified) | 10.7
CC(=O)N1CCCN(C(=O)NCCCc2cn[nH]c2C)CC1 | -9.67
Cc1ccccc1-c1cc(NC(=O)Cn2ccccc2=O)n(C)n1 | 3.8
CC(C)(C)OC(=O)NC1(c2noc(-c3ccco3)n2)CCC1 | -0.657
CC(C)OCCOCC(O)CN(C)C(=O)Nc1ccc(F)cc1Cl (stereo unspecified) | 10.7
CC1COCCN1C(=O)NCCn1ccnc1 (stereo unspecified) | -50.4
O=C(NC1CCN(c2ncccc2F)C1)c1cccc(-n2ccnc2)c1 (stereo unspecified) | 9.49
CCSCCC(=O)Nc1ncn(CC(=O)NCc2ccccc2)n1 | 20
CN(C)CCn1c(=O)oc2ccc(NC(=O)CC(C)(C)C)cc21 | -2.28
CCN(C)c1ccc(C(=O)N(CCOC)Cc2ccccn2)cc1 | -3.96
CN(C)c1ccc(C(=O)NCC2(O)CCOCC2)cc1 | -3.34
CC(NC(=O)C1=NN(C)C(=O)CC1)c1ccc(Cl)cc1Cl (stereo unspecified) | -10.4
CCc1ccc(CNC(=O)NC(C)CN2CCOCC2)s1 (stereo unspecified) | -1.84
NC(=O)c1ccc(CN2CCCC(N3CCCC3)C2)cc1 (stereo unspecified) | -3.63
CSc1cccc(NC(=O)N2CCC3(CCC(=O)N(C4CC4)C3)CC2)c1 | 9.27
CC(C)n1cc(-c2nc3cc(S(=O)(=O)N4CCCC4)ccc3n2C)cn1 | 1.12
Cc1c[nH]c(CN2CCOC(c3ccc(F)cc3)C2)c(C)c1=O (stereo unspecified) | -1.82
CN1CCCN(C[C@@H]2CN(C(=O)CCc3cn[nH]c3)C[C@@H]2CO)CC1 | 2.72
COc1ccc2c(c1)OCC(CNC(=O)c1cc[nH]c1C)C2 (stereo unspecified) | 3.34
Cc1cnc(CNC(=O)C2CCOc3ccccc3C2)cn1 (stereo unspecified) | -2.21
Cc1nc(N2CCCC(OCc3ccccn3)C2)c2c(C)noc2n1 (stereo unspecified) | 0.622

Compound | cytotoxicity at 10 µM [%]
CCc1ccc(CNC[C@H]2C[C@@H](CO)N(C)[C@H]2c2ccccc2F)o1 | -3.09
CN1CCCCC1CCC(=O)NCCCn1ncc2ccccc21 (stereo unspecified) | -13.3
CC(C)(C)c1ncc2c(n1)CN(C(=O)c1ccc(-n3cnnn3)cc1)C2 | -1.98
CCCc1n[nH]cc1C(=O)NCC1COc2cc(OC)ccc2C1 (stereo unspecified) | -0.506
Cc1nc(CCNC(=O)C2CCN(C(C)C)CC2)sc1Cl | -8.06
O=C(NC1CCCN(CCc2ccccc2)C1)c1ccccn1 (stereo unspecified) | -5.42
CC(=O)NCCNC(=O)c1cc(COc2ccccc2)[nH]n1 | -1.32
CN(C)CCO[C@H]1C[C@@H](O)C12CCN(c1nccc3ccccc13)CC2 | 2.2
CCOCC(=O)N1CCC(c2nccn2CC2CC2)CC1 | -7.18
CC(=O)NC1CCN(c2cc(-c3ccccc3)nc3c(C)c(C)nn23)C1 (stereo unspecified) | -3.98
CCN(CC)CC(=O)N(C)C(c1cccc(F)c1)c1ccccn1 (stereo unspecified) | -6.54
CCN(Cc1ccc2c(c1)OCO2)S(=O)(=O)N(C)C(C)C | 8.55
COC(=O)C(NC(=O)CCc1ccco1)c1cc(F)ccc1F (stereo unspecified) | -0.448
CN(Cc1cccs1)C(=O)CN1CCCC(Cn2cncn2)C1 (stereo unspecified) | -3.95
CCOc1cc(C(=O)NS(=O)(=O)c2cccc(C#N)c2)ccc1OC | -6.69
Cn1cc(C#N)c(=O)n(CC(O)c2ccccc2F)c1=O (stereo unspecified) | -11
O=C(NCCCOCC1CC1)Nc1ccc(-n2cncn2)c(F)c1 | -0.132
COc1cccc(NC(=O)NCC(O)c2ccc(F)cc2F)c1 (stereo unspecified) | -1.43
Cc1nc(C)n(CC2CCCN(CCC(=O)Nc3cc(C)on3)C2)n1 (stereo unspecified) | -1.68
N#Cc1ccc(CC(=O)N2CCC(Nc3cccnn3)CC2)cc1 | -4.11
Cc1ccccc1CN(C)C(=O)CN1CCOC(Cn2cccn2)C1 (stereo unspecified) | -5.1
Cc1cc(C)n(CC2CCCN2Cc2cscn2)n1 (stereo unspecified) | -7.65
Cc1cccc(CC(=O)NCCCOC(C)C)c1 | -2.25

Compound | cytotoxicity at 10 µM [%]
CC(C)(O)CN1CCN(C(=O)c2cccnc2O)CC1 | -21.7
COCCN1CCC(CNC(=O)C2(c3cccc(C)c3)CC2)CC1 | -1.88
O=C1CCc2cc(C(=O)NCc3ccc(-n4cncn4)nc3)ccc2N1 | -11.5
Cc1ccc(C(=O)N2CCc3c(CNS(C)(=O)=O)cncc3C2)o1 | -11.3
O=C(CCc1cccc(C2CCNCC2)n1)N1CCCCC1 | -4.78
O=C(C1CCOCC1)N1CCc2ncc(CN3CCOCC3)n2CC1 | -79.6
CN(C)Cc1nnc2n1CCN(c1cnccn1)CC2 | -10.8
CC(=O)N1CC(=O)N(c2cccnc2)CC12CCN(Cc1nccs1)C2 (stereo unspecified) | 6.85
CN(C)C[C@@H]1CCC[C@@H]2CN(c3nccc(C(F)(F)F)n3)C[C@@H]21 | -2.75
CC(=O)N1C[C@H]2CCCN(Cc3ccc(C)o3)[C@H]2C1 | -1.36
CCC1=N[C@@]2(CC[C@@H]3CN(CC(=O)N(C)C)C[C@@H]32)C(=O)N1CC1CC1 | -3.5
O=C(NC1CC1)N1Cc2[nH]nc(COc3cccnc3)c2C1 | 4.77
COCC(=O)NCC1Cn2nnc(-c3ccncc3)c2CO1 (stereo unspecified) | 8.22
Cc1cccc(CN2CCC3(CCCN(C(=O)N(C)C)C3)C2=O)n1 (stereo unspecified) | 1.44
COCC(=O)N1C[C@H]2CCCC(OCc3cccnc3)[C@H]2C1 (stereo partly specified) | -5.67
Fc1cnc(N2CCC3(CC2)CN(Cc2ccccn2)CCO3)nc1 | 0.35
CC(=O)NCC1(COc2cnccn2)C[C@@H](O)[C@@H](O)C1 (stereo partly specified) | 1.47
CCNc1c(NC(=O)C(C)(C)C)c(=O)oc2ccccc12 | -1.97
CN1CC2(CCC(C(=O)N3CCOCC3)CC2)Oc2ccccc2C1=O (stereo unspecified) | 5.91
